{"data": "Assay results pooled from the literature", "effect on": "enzyme activity", "RET": "Proto-oncogene tyrosine-protein kinase receptor Ret (RET, Homo sapiens, UniProt P07949)", "note": "Protocols differ between the studies behind these lines."}
{"target": "RET", "assay": "inhibitor, radiometric", "setting": "0.1 µM", "remaining activity [%]": 110, "Structure (SMILES)": "COc1cccc(NC(=O)Nc2c(-c3ccc(Cl)cc3)nn(-c3ccc(F)cc3)c2N)c1"}
{"target": "RET", "assay": "inhibitor, radiometric", "setting": "1 µM", "remaining activity [%]": 69, "Structure (SMILES)": "CC(C)(C)c1nc2c(s1)c1nc(N)ncc1c1ccc(NS(=O)(=O)c3c(F)cccc3F)c(F)c12"}
{"target": "RET", "assay": "inhibitor", "setting": "5 µM", "remaining activity [%]": 98.1, "Structure (SMILES)": "O=C(Nc1cnn(-c2csc(C(=O)NC3COC3)c2)c1)Nc1c(F)cccc1Cl"}
{"target": "RET", "setting": "23.5 nM", "remaining activity [%]": 1.3, "Structure (SMILES)": "Cc1ccc(C(=O)Nc2ccc(CN3CCN(C)CC3)c(C(F)(F)F)c2)cc1C#Cc1cnc2cccnn12"}
{"target": "RET", "assay": "inhibitor", "setting": "0.1 µM", "remaining activity [%]": 62, "Structure (SMILES)": "Cc1[nH]c(/C=C2\\C(=O)Nc3ccc(F)cc32)c(C)c1C(=O)N[C@H]1CCN(C(=O)N(C)C)C1"}
{"target": "RET", "assay": "inhibitor", "setting": "1 µM", "remaining activity [%]": 110, "Structure (SMILES)": "COc1cc(Cl)c(C(=O)N[C@@H](CN[C@H]2CC[C@@H](N)CC2)Cc2ccc(C#N)cc2)cc1-c1ccc(CN[C@H](C)c2ccc(C)cc2)o1"}
{"target": "RET", "assay": "inhibitor, radiometric", "setting": "0.1 µM", "remaining activity [%]": 153, "Structure (SMILES)": "COc1cc(NC(=O)Nc2cccc(Br)c2)cc2sc(NC(=O)c3ccccc3)nc12"}
{"target": "RET", "assay": "inhibitor", "setting": "0.1 µM", "remaining activity [%]": 98, "Structure (SMILES)": "CCCOc1ccc(OC)c(F)c1C(=O)c1ccc(C(=O)N[C@@H]2CNC[C@H]2NC(=O)c2ccc3[nH]ncc3c2)cc1"}
{"target": "Proto-oncogene tyrosine-protein kinase receptor Ret (RET, Homo sapiens, UniProt P07949, V804M)", "assay": "inhibitor, radiometric", "setting": "1 µM", "remaining activity [%]": 100, "Structure (SMILES)": "Cc1cnc(NC2CCOCC2)nc1-n1cnc(C(=O)NC(CN)c2cc(F)cc(Cl)c2)c1 (stereo not shown)"}
{"target": "RET", "assay": "inhibitor, radiometric", "setting": "0.1 µM", "remaining activity [%]": 118, "Structure (SMILES)": "CCOc1ccccc1NC(=O)Nc1cc(OC)c2nc(NC(=O)c3ccccc3)sc2c1"}
{"target": "RET", "assay": "inhibitor", "setting": "1 µM", "remaining activity [%]": 0, "Structure (SMILES)": "CCN(CC)CCNC(=O)c1c(C)[nH]c(/C=C2\\C(=O)Nc3ccc(F)cc32)c1C"}
{"target": "RET", "assay": "inhibitor, radiometric", "setting": "10 µM", "remaining activity [%]": 111, "Structure (SMILES)": "COc1ccc(-c2cn3cc(C(=O)N4CC(O)C4)nc3c(=O)n2C)c(F)c1"}
{"target": "RET", "assay": "inhibitor", "setting": "10 µM", "remaining activity [%]": 113, "Structure (SMILES)": "Cc1sc(C(=O)NC2COC2)cc1-n1cc(NC(=O)Nc2c(F)cccc2Cl)cn1"}
